The source of these data is ChEMBL document CHEMBL2331084, “Synthesis and evaluation of oxime derivatives as modulators for amyloid beta-induced mitochondrial dysfunction” (Eur J Med Chem, 2013).

Data set [1] concerns HT-22. In words: Inhibition of mPTP in mouse HT22 cells assessed as reduction in amyloid beta-induced mitochondrial membrane damage at 10 uM incubated for 10 mins prior to amyloid beta-challenge measured every 1 hr for 3 hrs by JC-1 based fluorometric analysis. Type of data set: cell-based. Details: scale not given: the % may be the effect or the level left. The method in brief:
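HT-22 cells, 30,000 per well, seeded a day earlier, loaded with 7.5 μM JC-1 (final) in phenol red-free Opti-MEM for 1 h 15 min at 37 °C, then PBS-washed. Compound solution at 10 μM for 10 min at 37 °C, then amyloid beta 1–42 solution at 10 μM. Red (ex/em 530/580) and green (485/530) fluorescence read hourly for 3 h. Green/red ratio change normalised to vehicle as 100%.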

For data set [2], the system named is HT-22. In words: Inhibition of mPTP in mouse HT22 cells assessed as recovery in amyloid beta-suppressed ATP level at 5 uM incubated for 10 mins prior to amyloid beta-challenge measured for 7 hrs relative to control. Type of data set: cell-based. Details: scale not given: the % may be the effect or the level left. Summed up: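 HT-22 mouse hippocampal cells, grown in DMEM with 10% FBS at 37 °C and 5% CO2, were seeded the day before. Compound (10 µM solution) added 10 min before amyloid beta 1-42 (10 µM solution), then 7 h at 37 °C. Lysates normalised to equal protein by BCA, and ATP measured with a luciferase kit. % recovery is relative to the amyloid-treated vehicle. Viability is from ATP without amyloid beta.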

Data set [3] can be described thus: Cytotoxicity against mouse […] cells assessed as cell viability at 5 uM. Format: cell-based. Conditions: read-out: Activity.
Data set [4] in a line: Cytotoxicity against mouse […] cells assessed as cell viability at 10 uM after 24 hrs by MTT assay. Format: cell-based. The settings on record: read-out: Activity.
In data set [5] the test system is HT-22. Nature of the data set: Neuroprotective activity against in mouse HT22 cells assessed as inhibition of amyloid beta-induced toxicity at 10 uM incubated for 10 mins prior to amyloid beta-challenge measured after 24 hrs by MTT assay. Type of data set: functional. The method in brief: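 HT-22 mouse hippocampal cells (DMEM, 10% FBS), 5000 per well, seeded a day before. Compound solution at 10 μM added 10 min before amyloid beta 1–42 solution at 10 μM, then 24 h at 37 °C. MTT 2 h, then acidified Triton/isopropanol for 1 h at RT, A570. Vehicle subtracted; % inhibition versus Aβ-treated vehicle; viability from wells without Aβ.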
(In general: Tetrazolium assays rely on reduction of a dye to a coloured formazan, in cell work by metabolically active cells.)

As to `Clc1ccc(COc2ccccc2/C=N/OC2CN3CCC2CC3)cc1` (stereo not drawn), in data set [1], the Activity is 85%.

With `CN1CCCC(O/N=C/c2cccc(C(F)(F)F)c2)C1` (stereo not drawn), the Activity in data set [1] was 84%. On the same count and under the same terms, for `FC(F)(F)c1cccc(/C=N/OC2CCN(Cc3ccccc3)C2)c1` (stereo not drawn) the value was 123%; for `Fc1ccc(COc2ccccc2/C=N/OC2CN3CCC2CC3)cc1` (stereo not drawn), 93%.

As to `C(=N\OC1CN2CCC1CC2)/c1ccccc1Oc1ccccc1` (stereo not drawn), the Activity in data set [1] was 84%. Still for that read-out and setting: for `Clc1ccc(COc2ccccc2/C=N/OC2CCN(Cc3ccccc3)C2)c(Cl)c1` (stereo not drawn) the value was 61%; for `Clc1cccc(COc2ccccc2/C=N/OC2CN3CCC2CC3)c1` (stereo not drawn), 101%; for `COc1ccccc1/C=N/OC1CCCN(C)C1` (stereo not drawn), 257%.

For the compound `CC(C)N1CCC(O/N=C/c2ccccc2OCc2ccc(Cl)cc2Cl)C1` (stereo not drawn), in data set [1], the Activity is 61%. The same measure, in the same setting: for `Fc1cccc(COc2ccccc2/C=N/OC2CN3CCC2CC3)c1` (stereo not drawn) the value was 75%. Consider `FC(F)(F)c1ccccc1/C=N/OC1CN2CCC1CC2` (stereo not drawn), for which the Activity in data set [1] is 86%. Still for that read-out and setting: for `CN1CCC(O/N=C/c2ccccc2OCc2ccccc2)C1` (stereo not drawn) the value was 69%. Take `C(=N\OC1CN2CCC1CC2)/c1cccc(OCc2ccccc2)c1` (stereo not drawn): the Activity in data set [1] was 121%. With `FC(F)(F)c1ccc(COc2ccccc2/C=N/OC2CN3CCC2CC3)cc1` (stereo not drawn), in data set [1], the Activity was determined as 85%. For the compound `CC(C)N1CCC(O/N=C/c2ccccc2OCc2cccc(F)c2)C1` (stereo not drawn), the Activity was -223% in data set [2] and 39% in data set [1]. The viability at 5 µM in data set [3] (HT22 cells) was determined as 94%. In the case of `Clc1ccc(COc2ccccc2/C=N/OC2CN3CCC2CC3)cc1Cl` (stereo not drawn), in data set [1], the Activity came out at 77%. Turning to `Fc1ccccc1COc1ccccc1/C=N/OC1CN2CCC1CC2` (stereo not drawn), in data set [1], the Activity stood at 82%.

Take `Fc1ccccc1/C=N/OC1CN2CCC1CC2` (stereo not drawn): in data set [1], the Activity worked out at 96%. Still for that read-out and setting: for `CN1CCCC(O/N=C/c2ccccc2OCc2ccc(Cl)cc2Cl)C1` (stereo not drawn) the value was 64%; for `CN1CCC(O/N=C/c2cccc(C(F)(F)F)c2)C1` (stereo not drawn), 108%; for `COc1cccc(/C=N/OC2CN3CCC2CC3)c1` (stereo not drawn), 86%.

With `CN1CCC(O/N=C/c2ccccc2OCc2ccc(Cl)cc2Cl)C1` (stereo not drawn), the Activity in data set [2] was -9%; in data set [1], 18%. For the same compound, the viability at 5 µM in data set [3] (HT22 cells) was found to be 90%. `CN1CCC(O/N=C/c2ccccc2OCc2ccc(Cl)c(Cl)c2)C1` (stereo not drawn): the Activity in data set [1] worked out at 57%. Same read-out and setting: for `COc1ccccc1/C=N/OC1CN2CCC1CC2` (stereo not drawn) the value was 71%. Same read-out and setting: for `Brc1cccc(/C=N/OC2CN3CCC2CC3)c1` (stereo not drawn) the value was 95%. Still for that read-out and setting: for `COc1ccccc1/C=N/OC1CCN(Cc2ccccc2)C1` (stereo not drawn) the value was 81%; for `Brc1ccccc1/C=N/OC1CN2CCC1CC2` (stereo not drawn), 93%; for `FC(F)(F)c1cccc(/C=N/OC2CN3CCC2CC3)c1` (stereo not drawn), 74%. As for `Clc1ccccc1COc1ccccc1/C=N/OC1CN2CCC1CC2` (stereo not drawn), in data set [1], the Activity was found to be 88%. The same measure, in the same setting: for `Clc1cccc(Cl)c1COc1ccccc1/C=N/OC1CN2CCC1CC2` (stereo not drawn) the value was 96%; for `COc1ccccc1/C=N/OC1CCN(C)C1` (stereo not drawn), 147%; for `Fc1cccc(/C=N/OC2CN3CCC2CC3)c1` (stereo not drawn), 92%. For `FC(F)(F)c1ccccc1COc1ccccc1/C=N/OC1CN2CCC1CC2` (stereo not drawn), in data set [1], the Activity worked out at 91%. For `FC(F)(F)c1cccc(COc2ccccc2/C=N/OC2CN3CCC2CC3)c1` (stereo not drawn), the Activity in data set [1] is 90%. For the compound `CN1CCC(O/N=C/c2ccccc2OCc2cccc(F)c2)C1` (stereo not drawn), the Activity in data set [2] stood at 20%; in data set [1], 42%. In addition, the viability at 5 µM in data set [3] (HT22 cells) turned out to be 87%. Regarding `CC(C)N1CCC(O/N=C/c2cccc(C(F)(F)F)c2)C1` (stereo not drawn), in data set [1], the Activity was found to be 54%. In the case of `Fc1cccc(COc2ccccc2/C=N/OC2CCN(Cc3ccccc3)C2)c1` (stereo not drawn), the Activity is -201% in data set [2] and 42% in data set [1]. Moreover, the viability at 5 µM in data set [3] (HT22 cells) amounted to 74%. Turning to `COc1ccc(COc2ccccc2/C=N/OC2CN3CCC2CC3)cc1` (stereo not drawn), the Activity in data set [1] was 96%.

As for `CN1CCCC(O/N=C/c2ccccc2OCc2cccc(F)c2)C1` (stereo not drawn), the Activity in data set [2] stood at 9%; in data set [1] it was 32%. Further, the viability at 5 µM in data set [3] (HT22 cells) is 136%. As for `CN1CCCC(O/N=C/c2ccccc2OCc2ccc(Cl)c(Cl)c2)C1` (stereo not drawn), in data set [1], the Activity worked out at 62%. Regarding `CN1CCCC(O/N=C/c2ccccc2OCc2ccccc2)C1` (stereo not drawn), the values for the Activity in data set [2] and in data set [1] were 15% and 29%, respectively. Besides, in data set [3] (HT22 cells), the viability at 5 µM is 112%. `CC(C)N1CCC(O/N=C/c2ccccc2OCc2ccccc2)C1` (stereo not drawn): the Activity is -93% in data set [2] and 19% in data set [1]. Also, in data set [3] (HT22 cells), the viability at 5 µM stood at 67%.

Turning to `NC(=O)CN1CCCC1=O` [PIRACETAM], the Activity was 127% in data set [2] and 40% in data set [1]. The viability at 5 µM in data set [3] worked out at 88%. Besides, the viability at 24 h, 10 µM in data set [4] was determined as 132%. The inhibition (as a rule, the drop in the measured response relative to a control, in per cent) at 10 µM in data set [5] was 29%. With `CC(C)N1CCC(O/N=C/c2ccccc2OCc2ccc(Cl)c(Cl)c2)C1` (stereo not drawn), in data set [1], the Activity stood at 95%. As for `C(=N\OC1CCN(Cc2ccccc2)C1)/c1ccccc1OCc1ccccc1` (stereo not drawn), the Activity in data set [2] is -137%; in data set [1] it was 38%. Besides, in data set [3] (HT22 cells), the viability at 5 µM was determined as 99%.

Turning to `COc1ccccc1/C=N/OC1CCN(C(C)C)C1` (stereo not drawn), the Activity in data set [1] was 55%.

With `Clc1ccc(COc2ccccc2/C=N/OC2CN3CCC2CC3)c(Cl)c1` (stereo not drawn), the Activity in data set [1] is 69%. As to `C(=N\OC1CN2CCC1CC2)/c1cccc(Oc2ccccc2)c1` (stereo not drawn), the Activity in data set [1] stood at 138%.
